Assay outcomes as filed in PubChem BioAssay.
In the library only some 3% were active in any assay of this set; here they are far more common.
SENP6 inh – SENP6 protease inhibitors, primary screen, biochemical, luminescence, uHTS. Sentrin-specific protease 6 (Homo sapiens), Q9GZR1. hit rate 1.8% among 330,000. inhibition, % at 10 µM. Recombinant SENP6 catalytic domain, aminoluciferin luminescence. AID 2599, 2010;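 active = inhibition above about 50% at the single tested dose, limit read from the data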;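 note: plate controls were DMSO wells with enzyme for no effect and DMSO wells lacking enzyme for full effect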
SENP8 block-1 – human SENP8 protease inhibitors, primary screen, biochemical, fluorescence, Nedd8 protein substrate, uHTS; recombinant SENP8; inhibition, % at 20 µM; hit rate 0.64% among 360,000; AID 602440, 2012; in the data active = inhibition mostly above about 40%, no sharp cut-off; inactive = mostly below about 27%
Apaf-1 inh – inhibitors of human Apaf-1 apoptosome, primary screen, biochemical, DEVD-Rh110 fluorescence, uHTS. Apoptotic protease-activating factor 1 (Homo sapiens), O14727. reconstituted apoptosome caspase-3 activity. inhibition, % at 20 µM. hit rate 0.71% among 330,000. AID 489030, 2010; active = inhibition of at least 40% at 20 µM;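 note: plate controls were DMSO wells for no effect and DEVD-CHO caspase inhibitor wells for full effect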
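System: reconstituted apoptosome with Apaf-1, cytochrome c, caspase-9, procaspase-3, dATP; Signal: Rh110 fluorescence intensity; Schedule: 30 min compound preincubation, 50 min activation, room temperature; Reagent: cytochrome c trigger plus (Z-DEVD)2-Rh110 caspase-3 substrate.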
UBC13 polyUb – UBC13 polyubiquitin chain formation inhibitors, primary screen, biochemical, TR-FRET, uHTS. Ubiquitin-conjugating enzyme E2 N (Homo sapiens), P61088. inhibition, % at 20 µM. hit rate 0.47% among 330,000; in the data active = inhibition above about 45%, passing the limit was not always enough
Target sequence (P61088 whole entry, looked up): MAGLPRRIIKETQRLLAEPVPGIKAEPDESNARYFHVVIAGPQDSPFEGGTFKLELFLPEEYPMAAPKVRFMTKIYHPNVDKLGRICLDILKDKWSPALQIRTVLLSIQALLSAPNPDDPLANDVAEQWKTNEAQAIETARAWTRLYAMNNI
SENP7 block – SENP7 protease inhibitors, primary screen, biochemical, luminescence, uHTS; Sentrin-specific protease 7 (Homo sapiens), Q9BQF6; recombinant SENP7, Z-RLRGG-aminoluciferin luminescence, 40 min; inhibition, % at 5 µM; hit rate 1.5% among 330,000; AID 434973, 2010;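 active = inhibition above about 50% at the single test dose, limit read from the data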;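 note: plate controls were DMSO with enzyme for no effect and no enzyme buffer wells for full effect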
Target sequence (Q9BQF6 706-1050 limits assumed): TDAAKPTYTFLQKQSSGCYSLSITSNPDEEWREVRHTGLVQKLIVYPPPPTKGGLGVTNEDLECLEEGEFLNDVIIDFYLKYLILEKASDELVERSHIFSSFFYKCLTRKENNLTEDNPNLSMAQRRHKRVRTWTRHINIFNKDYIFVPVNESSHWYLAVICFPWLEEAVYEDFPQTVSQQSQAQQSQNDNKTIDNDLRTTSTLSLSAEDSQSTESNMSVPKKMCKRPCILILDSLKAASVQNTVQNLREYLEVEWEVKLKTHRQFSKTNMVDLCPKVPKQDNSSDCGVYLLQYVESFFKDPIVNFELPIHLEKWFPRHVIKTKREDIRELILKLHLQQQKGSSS
SENP8 block-2 – SENP8 protease inhibitors, primary screen, biochemical, luminescence; purified SENP8, Z-RLRGG-aminoluciferin cleavage; hit rate 1.2% among 330,000; inhibition, % at 10 µM; AID 2540, 2010; Sentrin-specific protease 8 (Homo sapiens), Q96LD8; in the data active = inhibition above about 50%
Apaf-1 inh conf – Apaf-1 inhibitors, single-dose retest, confirmation, biochemical, fluorescence, DEVD-Rh110, 20 µM. hit rate 25% among 1,800. shares compounds with Apaf-1 inh. inhibition, % at 20 µM. reconstituted apoptosome, caspase-3 DEVD-Rh110 fluorescence. AID 504614, 2011;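 active = mean inhibition of at least 40% at 20 µM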;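 note: plate controls were DMSO wells for no effect and DEVD-CHO caspase inhibitor control wells for full effect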
Rh110 interf inh – Rh110 fluorescence interference by putative Apaf-1 inhibitors, confirmation, artefact control for Apaf-1 inhibitor project, biochemical, 20 µM. activation (fluorescence interference), % at 20 µM. shares compounds with Apaf-1 inh. 1,800 tested, under 10 active. AID 504615, 2011. quenched caspase reaction;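 active = signal rise of 40% or more at 20 µM, treated as a fluorescence artifact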
Fluor interf inh – fluorescence interference of Apaf-1 inhibitor hits, dose response, artefact control for Apaf-1 inhibitor project; fluorescence interference counterscreen, Apaf-1 assay format; IC50, µM; shares compounds with Apaf-1 inh; 460 tested, under 10 active; call rule not given here
* = called active by the depositor; i = inactive; . = no result given.

SMILES	SENP6 inh	SENP8 block-1	Apaf-1 inh	UBC13 polyUb	SENP7 block	SENP8 block-2	Apaf-1 inh conf	Rh110 interf inh	others
O=C(C1CCCN(S(=O)(=O)c2cnc[nH]2)C1)N1CCN(Cc2ccccc2)CC1 (centres undefined)	2.6	9.7	40.5*	-3.5	-0.3	-7.6	3.2	42.8*
O=[N+]([O-])c1c(Nc2ccccn2)cc(Cl)c2nonc12	87.0*	68.2*	91.3*	-146.3	95.3*	42.9	28.0	-1.8
CCCC(=O)Nc1ccc(C(=O)N/N=C/c2ccc([N+](=O)[O-])o2)cc1	21.2	34.3	13.0	-23.4	0.3	-3.9	.	.
CCC(O)CC(C(=O)NNc1ccccc1)C(=O)NNc1ccccc1 (centres undefined)	-0.4	5.2	0.8	-0.2	2.3	-4.0	.	.
O=C(O/N=C1\CCS(=O)(=O)c2sccc21)c1ccc(F)cc1	-7.7	12.6	-1.3	-4.1	-4.8	-4.3	.	.
CCCC(=O)Nc1cccc(NC(=O)c2ccc3c(c2)OCCO3)c1	-1.6	9.0	-7.0	6.0	-6.7	13.9	.	.
CN(c1ccccc1)S(=O)(=O)c1cccc(C(=O)NCc2ccccc2CN2CCCC2)c1	8.2	15.9	52.0*	11.3	10.4	2.6	20.6	5.8
O=C1NC2=C(CCc3ccccc32)C(c2ccccc2)N1 (centres undefined)	95.1*	-166.8	91.5*	-20.7	72.9*	87.0*	12.7	0.0
COc1ccccc1N1CCN(C(c2cccs2)C(C)NS(=O)(=O)c2ccccc2)CC1 (centres undefined)	-26.5	14.6	55.4*	0.6	-12.6	-7.4	46.4*	2.8	Fluor interf inh=>100
Cc1cc2nn(-c3ccc(Cl)cc3)nc2cc1N	9.1	-289.2	49.5*	-11.1	4.4	9.1	22.4	2.8
Cc1cccc(N(C)S(=O)(=O)c2c(C)noc2C)c1	-1.1	-22.1	-4.9	5.2	2.8	-4.6	.	.
COc1ccc(CN2CCNC(=O)C2CC(=O)NCCC2=CCCCC2)c(F)c1 (centres undefined)	16.8	-38.9	24.3	5.8	-0.2	-1.1	.	.
Oc1ccc(-c2csc(Nc3cccc4ccccc34)n2)cc1O	16.0	-174.4	20.1	-10.5	11.6	3.1	.	.
Cc1ccc(C)c(-n2nnc3ccccc3c2=O)c1	.	-10.3	.	.	.	.	.	.
Cc1ccc2nc(/C(C#N)=C\c3ccc(N4CCOCC4)o3)[nH]c2c1	22.5	-193.7	44.1*	-4.8	3.7	6.1	17.5	-28.1
CC(C)c1ccc(/C=N/NC(=O)c2ccc(-n3cnnn3)cc2)cc1	-2.3	-56.5	5.8	-2.5	-4.7	-5.7	.	.
CC(=O)Nc1ccc(S(=O)(=O)NCc2ccc3c(c2)cc(C)n3C)cc1	2.4	-40.0	51.2*	18.6	14.6	3.4	3.8	2.5
COc1ccccc1C=NNC(=O)NN=Cc1ccccc1OC	.	11.2	.	.	.	.	.	.
COc1ccc(C2=C(Nc3ccc(C)cc3)c3ccccc3C2=O)cc1	0.8	23.1	4.8	-28.8	9.7	-1.7	.	.
COc1cccc(-c2[nH]nc3c2C(c2ccsc2)C(C#N)=C(N)O3)c1 (centres undefined)	29.1	-4.6	60.0*	-27.8	22.3	16.9	11.3	3.9
CCOC(=O)N1CCC(NC(=O)CN2C(=O)CSc3ncccc32)CC1	0.8	2.4	62.8*	3.6	-14.4	2.0	7.8	1.5
CCN1CCN(Cc2ccc(NC(=O)c3cc(NC(=O)C4=NN(c5ccccc5)C(=O)C4)cc(OC)c3)cc2C(F)(F)F)CC1	-2.3	2.1	50.6*	0.3	-3.7	-0.4	20.6	11.6
Cc1ccccc1COc1ccc2oc(C)c(C(=O)O)c2c1	-6.6	3.0	-9.8	-6.5	-2.9	2.3	.	.
CCCc1ccc2oc(C(=O)NCCc3nc(C(=O)OCC)cs3)c(C)c2c1	8.1	-1.2	40.8*	1.5	-1.3	-2.2	21.1	11.6
O=C(CSc1n[nH]c(=O)n1C1CC1)NCc1ccccc1Cl	5.8	-33.2	-11.7	0.5	0.5	3.7	.	.
SMILES	SENP6 inh	SENP8 block-1	Apaf-1 inh	UBC13 polyUb	SENP7 block	SENP8 block-2	Apaf-1 inh conf	Rh110 interf inh	others
O=C(COc1ccc2ccc(=O)oc2c1)Nc1ccc(N2CCCCC2)cc1	-14.8	i	46.6*	34.7	-5.3	-0.2	14.2	9.4
CCN(CC)c1ccc(S(=O)(=O)N2CCCCC2)cc1NC(=O)C1CSC2(C)CCC(=O)N12 (centres undefined)	-16.7	10.6	51.0*	32.1	9.9	2.9	5.4	1.6
COc1ccccc1NC(=O)Nc1nc(CC(=O)N2CCN(c3ccc(F)cc3)CC2)cs1	-10.8	9.9	2.0	9.7	-4.8	-6.1	.	.
COCCCNC(=O)c1ccc2c3c(onc13)-c1ccccc1C2=O	54.1*	106.0*	80.0*	-299.7	17.6	37.9	74.1*	8.8	Fluor interf inh=>100
CCCCSCCCNC(=O)Nc1ccc(C)c(C)c1	-7.9	10.7	7.3	-7.9	-2.5	-13.2	.	.
Cn1c(=O)n(C)c2cc(/C=N/NC(=O)c3cc4cc(Br)ccc4o3)ccc21	-12.6	-414.8	43.0*	13.4	4.3	3.3	10.5	-0.9
COc1ccccc1Nc1nc(NCCO)c2ccccc2n1	-2.0	.	-0.9	-9.3	-1.0	-12.9	.	.
Oc1cccc(N2Cc3ccccc3C2)c1	16.7	10.3	2.8	1.8	3.7	-8.0	.	.
C=CCn1c(SCC(=O)Nc2cc(C)on2)nnc1C1COc2ccccc2O1 (centres undefined)	-16.0	-5.7	8.4	-5.0	-12.9	-10.3	.	.
COc1cccc(C(=O)NCC(=O)NCc2cc(=O)n(C)c(=O)n2C)c1OC	-6.6	15.6	-0.3	1.7	-1.7	-2.5	.	.
O=C(C1=NOC2(C1)C(=O)Nc1ccccc12)N1CCCC1 (centres undefined)	.	9.7	.	.	.	.	.	.
CC(=O)Nc1cccc(C(=O)OCC(=O)NC(=O)NC2CCCC2)c1	.	17.3	.	.	.	.	.	.
O=C(Nc1ccccc1)c1ccc(CN2CCc3ccccc3C2)cc1	-4.8	7.9	6.7	3.1	2.3	2.2	.	.
